In ChEMBL document CHEMBL1134488, “Potent reversible inhibitors of the protein tyrosine phosphatase CD45” (J Med Chem, 2001):

Assays:
[1] = molecular target: T1, Tyrosine-protein phosphatase non-receptor type 1 (Homo sapiens, UniProt P18031); assay: Inhibitory concentration against PTP1B lusing lck-10mer as substrate
T1 sequence (P18031 whole entry): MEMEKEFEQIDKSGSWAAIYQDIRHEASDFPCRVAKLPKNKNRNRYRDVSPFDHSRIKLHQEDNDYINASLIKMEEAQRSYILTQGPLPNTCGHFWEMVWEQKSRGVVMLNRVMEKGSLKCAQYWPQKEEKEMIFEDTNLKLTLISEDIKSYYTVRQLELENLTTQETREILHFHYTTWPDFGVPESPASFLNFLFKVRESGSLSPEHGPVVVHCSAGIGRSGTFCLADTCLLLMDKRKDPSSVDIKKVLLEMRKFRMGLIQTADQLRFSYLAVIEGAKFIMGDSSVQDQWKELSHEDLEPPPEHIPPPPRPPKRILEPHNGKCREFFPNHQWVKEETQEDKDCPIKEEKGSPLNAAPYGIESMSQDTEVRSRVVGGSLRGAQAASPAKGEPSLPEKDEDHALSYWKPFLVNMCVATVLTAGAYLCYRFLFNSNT

[2] = molecular target: T2, Tyrosine-protein phosphatase non-receptor type 13 (Homo sapiens, UniProt Q12923); assay: Inhibitory concentration against FAP-1 using pNPP as substrate
T2 sequence (Q12923 whole entry): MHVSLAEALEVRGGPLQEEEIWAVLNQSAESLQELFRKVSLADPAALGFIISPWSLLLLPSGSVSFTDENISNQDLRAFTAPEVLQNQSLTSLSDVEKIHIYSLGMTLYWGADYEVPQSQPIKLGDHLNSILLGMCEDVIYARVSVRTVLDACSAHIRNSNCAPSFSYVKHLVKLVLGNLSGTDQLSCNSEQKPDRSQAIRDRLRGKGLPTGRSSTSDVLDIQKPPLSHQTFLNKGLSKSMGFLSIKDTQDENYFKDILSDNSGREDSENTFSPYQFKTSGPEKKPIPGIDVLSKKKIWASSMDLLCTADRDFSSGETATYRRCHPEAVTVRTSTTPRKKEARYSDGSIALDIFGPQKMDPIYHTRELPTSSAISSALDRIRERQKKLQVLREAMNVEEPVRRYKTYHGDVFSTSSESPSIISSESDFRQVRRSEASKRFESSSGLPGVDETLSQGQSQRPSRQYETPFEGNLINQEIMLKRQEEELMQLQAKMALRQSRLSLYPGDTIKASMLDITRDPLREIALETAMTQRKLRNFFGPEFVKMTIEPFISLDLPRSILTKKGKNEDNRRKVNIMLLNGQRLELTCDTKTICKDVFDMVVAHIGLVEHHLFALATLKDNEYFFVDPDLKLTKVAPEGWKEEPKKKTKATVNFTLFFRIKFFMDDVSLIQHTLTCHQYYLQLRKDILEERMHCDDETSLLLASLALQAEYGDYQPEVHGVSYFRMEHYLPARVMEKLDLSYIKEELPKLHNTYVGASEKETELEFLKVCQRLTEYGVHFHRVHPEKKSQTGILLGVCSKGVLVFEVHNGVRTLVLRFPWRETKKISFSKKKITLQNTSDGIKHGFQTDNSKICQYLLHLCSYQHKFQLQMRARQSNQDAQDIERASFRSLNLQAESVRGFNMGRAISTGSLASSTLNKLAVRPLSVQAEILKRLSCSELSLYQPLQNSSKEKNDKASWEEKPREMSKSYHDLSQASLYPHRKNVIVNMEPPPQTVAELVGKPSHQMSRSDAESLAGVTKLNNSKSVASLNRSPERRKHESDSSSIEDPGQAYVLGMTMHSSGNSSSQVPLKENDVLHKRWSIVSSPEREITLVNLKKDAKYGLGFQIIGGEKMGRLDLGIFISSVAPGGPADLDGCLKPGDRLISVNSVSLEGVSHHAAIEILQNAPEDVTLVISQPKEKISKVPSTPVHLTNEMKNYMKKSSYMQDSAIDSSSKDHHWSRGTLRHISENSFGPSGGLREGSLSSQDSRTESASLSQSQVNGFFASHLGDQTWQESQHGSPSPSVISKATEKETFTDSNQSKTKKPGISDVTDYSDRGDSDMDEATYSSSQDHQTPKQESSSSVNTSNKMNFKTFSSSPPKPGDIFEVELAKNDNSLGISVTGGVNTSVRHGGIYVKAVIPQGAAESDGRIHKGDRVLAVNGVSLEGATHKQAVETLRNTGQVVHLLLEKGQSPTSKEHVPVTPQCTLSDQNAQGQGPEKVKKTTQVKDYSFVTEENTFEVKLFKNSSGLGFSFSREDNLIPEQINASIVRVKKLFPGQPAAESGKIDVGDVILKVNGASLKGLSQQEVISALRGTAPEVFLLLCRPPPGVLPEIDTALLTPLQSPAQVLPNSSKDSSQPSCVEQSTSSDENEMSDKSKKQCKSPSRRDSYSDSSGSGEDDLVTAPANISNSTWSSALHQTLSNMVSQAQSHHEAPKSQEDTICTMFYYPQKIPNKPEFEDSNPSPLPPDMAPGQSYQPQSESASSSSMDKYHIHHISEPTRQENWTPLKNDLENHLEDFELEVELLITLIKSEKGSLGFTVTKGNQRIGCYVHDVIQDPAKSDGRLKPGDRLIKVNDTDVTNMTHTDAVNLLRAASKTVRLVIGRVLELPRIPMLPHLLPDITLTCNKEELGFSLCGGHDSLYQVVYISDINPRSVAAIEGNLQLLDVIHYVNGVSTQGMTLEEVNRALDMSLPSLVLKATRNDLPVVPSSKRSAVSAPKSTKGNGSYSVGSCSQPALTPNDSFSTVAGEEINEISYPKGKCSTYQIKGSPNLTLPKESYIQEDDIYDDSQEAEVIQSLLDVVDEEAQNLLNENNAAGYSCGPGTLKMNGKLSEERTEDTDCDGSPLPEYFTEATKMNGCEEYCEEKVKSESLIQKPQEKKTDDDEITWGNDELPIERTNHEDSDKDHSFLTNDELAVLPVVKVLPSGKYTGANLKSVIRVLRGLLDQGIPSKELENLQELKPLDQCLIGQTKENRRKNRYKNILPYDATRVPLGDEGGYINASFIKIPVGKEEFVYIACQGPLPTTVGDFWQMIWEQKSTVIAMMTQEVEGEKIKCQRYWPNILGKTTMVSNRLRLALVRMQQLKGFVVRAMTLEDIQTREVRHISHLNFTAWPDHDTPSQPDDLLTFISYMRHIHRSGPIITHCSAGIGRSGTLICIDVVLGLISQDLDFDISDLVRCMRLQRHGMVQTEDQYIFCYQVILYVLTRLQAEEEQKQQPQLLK

[3] = molecular target: T2, Tyrosine-protein phosphatase non-receptor type 13; assay: Inhibitory concentration against FAP-1 using lck-10mer as substrate
Procathepsin L = Procathepsin L (Homo sapiens, UniProt P07711); assay: Inhibitory concentration against Cathepsin L
Sequence of Procathepsin L (P07711 whole entry): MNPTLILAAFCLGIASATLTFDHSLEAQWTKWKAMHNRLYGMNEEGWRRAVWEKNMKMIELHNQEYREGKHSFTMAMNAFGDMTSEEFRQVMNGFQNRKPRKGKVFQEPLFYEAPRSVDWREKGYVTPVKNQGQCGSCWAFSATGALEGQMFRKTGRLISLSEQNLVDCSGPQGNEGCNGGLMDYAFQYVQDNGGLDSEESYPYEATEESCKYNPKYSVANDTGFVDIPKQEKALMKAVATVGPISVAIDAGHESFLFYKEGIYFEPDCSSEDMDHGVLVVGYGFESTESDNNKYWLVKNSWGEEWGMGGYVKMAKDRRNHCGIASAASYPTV
Summary of the method: (§1)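 Cysteine protease assays. Peptide substrates were CBZ-L-lysine p-nitrophenyl ester, Z-Phe-Arg-NH-Mec and Z-Val-Val-Arg-NH-Mec. Values are means of experiments run in triplicate, given in µM.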

T-cell [4] = assay: Cytotoxicity measured against human T-cells; format: functional
Cathepsin S = Cathepsin S (Homo sapiens, UniProt P25774); assay: Inhibitory concentration against Cathepsin S; summary of the method: as §1
Sequence of Cathepsin S (P25774 whole entry): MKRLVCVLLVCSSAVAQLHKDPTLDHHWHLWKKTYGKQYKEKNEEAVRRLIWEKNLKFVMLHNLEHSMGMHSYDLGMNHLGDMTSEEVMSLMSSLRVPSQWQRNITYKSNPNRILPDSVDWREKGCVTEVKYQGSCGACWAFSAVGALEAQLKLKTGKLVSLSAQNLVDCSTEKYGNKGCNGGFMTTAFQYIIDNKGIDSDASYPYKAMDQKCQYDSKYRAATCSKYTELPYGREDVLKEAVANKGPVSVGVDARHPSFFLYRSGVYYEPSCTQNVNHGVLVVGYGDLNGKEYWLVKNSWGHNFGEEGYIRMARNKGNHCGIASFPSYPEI

Cathepsin B = Cathepsin B (Homo sapiens, UniProt P07858); assay: Inhibitory concentration against Cathepsin B; summary of the method: as §1
[5] = molecular target: T2, Tyrosine-protein phosphatase non-receptor type 13; assay: Inhibitory concentration against FAP-1 pNPP
[6] = molecular target: T2, Tyrosine-protein phosphatase non-receptor type 13; assay: Inhibitory concentration against FAP-1 using lck-10 mer as substrate
T-cell [7] = assay: In vitro inhibition of human T-cell proliferation; format: functional, cell-based
[8] = molecular target: T3, Receptor-type tyrosine-protein phosphatase C (Homo sapiens, UniProt P08575); assay: Inhibitory concentration against CD45 protein-tyrosine phosphatase using lck-10mer as substrate
T3 sequence (P08575 whole entry): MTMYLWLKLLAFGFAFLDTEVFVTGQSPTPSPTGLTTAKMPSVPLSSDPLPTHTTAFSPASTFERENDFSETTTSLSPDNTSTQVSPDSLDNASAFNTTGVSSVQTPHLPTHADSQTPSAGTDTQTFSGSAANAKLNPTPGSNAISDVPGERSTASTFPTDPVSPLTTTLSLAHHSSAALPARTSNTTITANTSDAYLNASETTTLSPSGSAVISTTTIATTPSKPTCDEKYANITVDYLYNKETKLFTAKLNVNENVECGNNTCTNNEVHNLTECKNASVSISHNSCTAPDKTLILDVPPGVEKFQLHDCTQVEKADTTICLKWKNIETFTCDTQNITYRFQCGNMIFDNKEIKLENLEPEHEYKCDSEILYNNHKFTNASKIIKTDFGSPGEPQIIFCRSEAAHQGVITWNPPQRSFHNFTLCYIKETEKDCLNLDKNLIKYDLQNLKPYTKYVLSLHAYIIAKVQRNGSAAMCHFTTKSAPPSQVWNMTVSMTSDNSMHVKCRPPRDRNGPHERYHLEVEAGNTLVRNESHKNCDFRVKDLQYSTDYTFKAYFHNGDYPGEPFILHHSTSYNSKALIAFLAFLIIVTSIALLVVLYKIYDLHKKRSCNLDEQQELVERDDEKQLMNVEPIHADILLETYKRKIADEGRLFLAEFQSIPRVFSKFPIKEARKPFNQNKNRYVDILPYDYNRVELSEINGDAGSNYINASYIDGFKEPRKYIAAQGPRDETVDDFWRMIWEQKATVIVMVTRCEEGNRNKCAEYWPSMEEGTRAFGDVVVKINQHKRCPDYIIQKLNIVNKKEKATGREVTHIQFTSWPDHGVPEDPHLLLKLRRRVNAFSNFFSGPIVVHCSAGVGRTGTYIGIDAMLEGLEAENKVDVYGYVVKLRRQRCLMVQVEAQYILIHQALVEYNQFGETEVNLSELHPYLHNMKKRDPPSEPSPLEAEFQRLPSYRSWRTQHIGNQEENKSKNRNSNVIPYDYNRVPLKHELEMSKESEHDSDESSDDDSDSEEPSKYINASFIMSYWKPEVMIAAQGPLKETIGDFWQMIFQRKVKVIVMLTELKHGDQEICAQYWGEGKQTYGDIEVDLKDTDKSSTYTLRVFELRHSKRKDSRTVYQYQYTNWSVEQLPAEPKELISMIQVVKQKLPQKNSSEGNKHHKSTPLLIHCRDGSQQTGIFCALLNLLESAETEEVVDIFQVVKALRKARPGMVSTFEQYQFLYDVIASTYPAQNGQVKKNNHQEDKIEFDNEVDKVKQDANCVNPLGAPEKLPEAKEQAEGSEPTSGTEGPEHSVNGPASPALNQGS

SMILES	IC50 [1] [µM]	IC50 [2] [µM]	IC50 [3] [µM]	IC50 (Procathepsin L) [µM]	CC50 (T-cell [4]) [µM]	IC50 (Cathepsin S) [µM]	IC50 (Cathepsin B) [µM]	IC50 [5] [µM]	IC50 [6] [µM]	IC50 (T-cell [7]) [µM]	IC50 [8] [µM]
Nc1ccc2c(c1)C(=O)C(=O)c1ccccc1-2	> 30	4.7	> 30	0.6	5	6	> 10	–	–	–	–
O=C(O)CNC(=O)c1ccc2c(c1)C(=O)C(=O)c1ccccc1-2	–	–	–	0.9	> 30	> 10	> 10	15	> 30	4.4	1.9
